Bioassay records deposited in PubChem BioAssay by several laboratories.
HNF4A DNA FP – change in binding of human HNF4A to DNA, primary screen, biochemical, fluorescence polarization, FITC-DNA; actives 0.3% (n = 360,000); 1 h; activity change, % at 10 µM; Hepatocyte nuclear factor 4-alpha (Homo sapiens), P41235; in the data active means activity change above about 30%, passing the limit was not always enough
Target sequence (P41235 whole entry, looked up): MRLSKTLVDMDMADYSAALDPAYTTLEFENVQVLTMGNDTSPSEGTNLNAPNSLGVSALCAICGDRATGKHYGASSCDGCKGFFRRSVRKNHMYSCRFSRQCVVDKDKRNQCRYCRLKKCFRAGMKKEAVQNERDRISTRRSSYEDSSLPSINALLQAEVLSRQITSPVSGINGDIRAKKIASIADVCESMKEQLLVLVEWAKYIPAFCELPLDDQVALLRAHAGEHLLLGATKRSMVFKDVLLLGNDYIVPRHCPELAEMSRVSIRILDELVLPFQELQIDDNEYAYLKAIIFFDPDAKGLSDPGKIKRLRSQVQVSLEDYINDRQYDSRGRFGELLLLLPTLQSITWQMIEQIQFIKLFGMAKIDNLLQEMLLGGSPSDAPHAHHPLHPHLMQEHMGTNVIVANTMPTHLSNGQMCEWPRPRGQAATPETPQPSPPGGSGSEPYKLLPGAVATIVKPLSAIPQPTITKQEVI
IDE cell inh – human IDE inhibitors in live cells, primary screen, fluorescence polarization, HEK cells, FAbetaB substrate; Insulin-degrading enzyme (Homo sapiens), P14735; FAbetaB cleavage; inhibition, % at 5.59 µM; actives 0.41% (n = 320,000);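 active means percent inhibition above the average of all tested compounds plus 3 SD, set per screening campaign, cut at about 16% in these data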;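 further: IDE supplied by intact live HEK cells; FP after avidin binding of uncleaved biotin substrate so inhibition keeps polarization high; 0% = DMSO wells and 100% = 60 µM reference IDE inhibitor Ii1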
TPT1 inhibitor – Candida albicans TPT1 enzyme inhibitors, primary screen, biochemical, fluorescence polarization; tRNA 2'-phosphotransferase TPT1 (Candida albicans SC5314); recombinant caTPT1, FP RNA substrate dephosphorylation; inhibition, % at 5 µM; actives 0.81% (n = 300,000);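 active means inhibition above the mean of all tested compounds plus 3 SD, set per screening campaign, cut at about 24% in these data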;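 further: plate controls were DMSO alone for no effect and ferristatin control at 100 nM for full effect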
CSN deneddyl inh – inhibitors of CSN-mediated cullin deneddylation, primary screen, biochemical, fluorescence polarization, uHTS; COP9 signalosome complex subunit 5 (Homo sapiens), Q92905; Purified CSN, SCF-Nedd8-OG deneddylation; inhibition, % at 12.5 µM; actives 0.38% (n = 360,000);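 active means pattern-corrected inhibition above about 35%, with an unprinted fluorescence ratio check between 0.5 and 1.5, limit read from the data, passing the limit was not always enough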;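 further: 0% = enzyme with substrate and 100% = substrate without enzyme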
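assay system = purified human Csn5 enzyme expressed in HEK293T cells | amount = 0.24 nM enzyme | buffer or medium = Tris/NaCl/DTT buffer, pH 7.5 | reagent = 10 nM SCFSkp2-Nedd8OG | compound = one concentration, 12.5 µM, 0.25% DMSO | times = 90 min reaction at room temperature | signal = FP | read-out basis = % inhibition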
IDE act – human IDE activators in live cells, primary screen, fluorescence polarization, HEK cells, FAbeta-B substrate. FAbeta-B cleavage; 0% vehicle, 100% cell-free pure enzyme wells. activation, % at 5.96 µM. actives 0.073% (n = 340,000). AID 493087, 2011;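 active means activation above the mean of all tested compounds plus 3 SD, set per screening campaign, cut at about 17% in these data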
Tb MetRS inh – T. brucei MetRS inhibitors, primary screen, biochemical, luminescence; actives 0.4% (n = 360,000); purified T. brucei MetRS, ATP depletion, Kinase-Glo luminescence; inhibition, % at 11.9 µM; AID 624268, 2012;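 active means inhibition above a per-plate cutoff of the control wells' mean inhibition plus 3 SD, cut at about 5.5% in these data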;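 further: 0% = DMSO wells median and 100% = median of wells with control inhibitor compound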
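Dosing: 11.9 µM compound single dose, 0.9% DMSO; Assay system: purified T. brucei MetRS enzyme; Measured by: Kinase-Glo luciferase luminescence reporting remaining unconsumed ATP; Schedule: 15 min plus 2 h at 25 °C.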
TbMetRS confirm – T. brucei MetRS inhibitors, confirmation, biochemical, luminescence; shares compounds with Tb MetRS inh; T. brucei MetRS enzyme, luminescence (ATP depletion); inhibition, % at 11.9 µM; actives 93% (n = 1,400); AID 624412, 2012; in the data active means inhibition above about 7%
Jurkat cytotox – Jurkat T cell cytotoxicity, cytotoxicity control for T. brucei MetRS inhibitor project, luminescence, high throughput | shares compounds with Tb MetRS inh | Jurkat cells viability, ATP luminescence | inhibition, % at 8.3 µM | actives 12% (n = 1,400) | AID 624413, 2012; in the data active means inhibition above about 15%;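 further: 0% = vehicle and 100% = reference inhibitor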
Tb MetRS inh FP – T. brucei MetRS inhibitors, orthogonal assay for T. brucei MetRS inhibitor project, biochemical, fluorescence polarization; shares compounds with Tb MetRS inh; purified T. brucei MetRS; actives 44% (n = 1,400); inhibition, % at 11.9 µM; in the data active means inhibition above about 17%;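 further: 0% = vehicle wells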
Starred values were filed as active, the others as inactive; nt = no result shown. The list is not random: actives were taken first. Their share in the collection is about 1.7%.

SMILES | HNF4A DNA FP | IDE cell inh | TPT1 inhibitor | CSN deneddyl inh | IDE act | Tb MetRS inh | TbMetRS confirm | Jurkat cytotox | Tb MetRS inh FP
NC(=O)c1ccc[n+]([C@H]2O[C@@H](COP(=O)([O-])OP(=O)(O)OC[C@H]3O[C@@H](n4cnc5c(N)ncnc54)[C@H](O)[C@@H]3O)[C@H](O)[C@@H]2O)c1 | -10 | 9 | 0 | -7 | 5 | -7 | nt | nt | nt
CN(Cc1ccccc1)C1=CC(=[N+]2CCCCC2)CC(C)(C)C1 | 0 | -5 | -1 | -2 | 1 | 0 | nt | nt | nt
Cc1ccc(SCCC(=O)N/N=C/c2cccnc2)cc1 | 3 | -3 | 5 | 3 | 1 | 11* | 32* | 11 | 21*
COC(=O)C(Cc1ccccc1)OS(N)(=O)=O (stereo not given) | -4 | 0 | -3 | 2 | 6 | 0 | nt | nt | nt
COc1ccc(NC(=O)CN2CCCCC2)cc1S(=O)(=O)N1CCCCC1 | 5 | -4 | nt | -5 | 4 | 0 | nt | nt | nt
Clc1ccc(OCc2nc(-c3ccccn3)no2)c(Br)c1 | -3 | -3 | 1 | -5 | -3 | 5.8* | 6.5* | 8 | 8
COc1cc(C2NC(=O)NC(C)=C2[N+](=O)[O-])cc(OC)c1OC (stereo not given) | 1 | -3 | -1 | 2 | 4 | 0 | nt | nt | nt
O=C(NCc1nc2ccccc2[nH]1)C1=C[C@H](c2ccc(C(F)(F)F)cc2)C[C@H](OCCCCO)O1 | 1 | 1 | 2 | 4 | 1 | 31* | 69* | 9 | 38*
CCOc1ccc(S(=O)(=O)Nc2cc(Cl)ccc2O)cc1 | -1 | 4 | -3 | 4 | 10 | 16* | 33* | 10 | 11
COc1ccc(/C(C#N)=C/c2cccnc2)cc1 | 0 | nt | nt | -2 | 1 | 6.1* | 15* | -1 | 8
CSCCC(c1nnnn1C1CCCC1)N1CCN(C/C=C/c2ccccc2)CC1 (stereo not given) | 0 | nt | nt | 7 | nt | 1 | nt | nt | nt
Cc1ccc(SCC(=O)OCC(=O)N(C)CC(=O)Nc2ccccc2Cl)cc1 | -2 | 1 | 0 | -6 | 8 | -1 | nt | nt | nt
Clc1ccc(OCc2nnc(SCc3nc4ccccc4[nH]3)n2Cc2ccco2)cc1 | 9 | 1 | 8 | 11 | 6 | 11* | 84* | 21* | 66*
Cc1ccc(NC(=O)CS(=O)CC(=O)Nc2ccc3c(c2)OCO3)cc1Cl (stereo not given) | 3 | 1 | -2 | 6 | 0 | 9.8* | 12* | -2 | 12
CCN1CCN(C(=O)c2c(-c3c(Cl)cccc3Cl)noc2C)CC1 | 0 | 3 | 0 | -4 | -1 | 0 | nt | nt | nt
CN(CC(=O)Nc1ccc(Cl)cc1)C(=O)c1ccc(-n2cncn2)c([N+](=O)[O-])c1 | 2 | -2 | -1 | 3 | 5 | 70* | 100* | -3 | 85*
O=[N+]([O-])c1ccc(NN=Cc2ccccc2O)nc1 | 10 | nt | nt | -2 | 6 | 0 | nt | nt | nt
CN(CC(=O)Nc1cccc(F)c1)C(=O)c1cc(S(=O)(=O)N(C)C)ccc1N1CCCC1 | 0 | -3 | 2 | -3 | 6 | 10* | 27* | 3 | 10
O=C(C(=O)N1CCCc2ccccc21)c1c[nH]c2ccccc12 | 6 | 0 | -1 | -2 | 1 | 8.2* | 13* | 7 | 3
Cc1cc(C)c(C(=O)N2CCC(N3CCC(C(=O)NC(C)C)CC3)CC2)o1 | 4 | -2 | 1 | 3 | 8 | -1 | nt | nt | nt
Cn1c(NCc2cc(Br)ccc2O)nc2ccccc21 | 1 | 2 | 0 | 4 | -2 | 41* | 58* | 6 | 24*
O=C(NC1CCCCC1)c1cc2c(cc1Cl)N1CCCCCC1=NS2(=O)=O | 0 | nt | nt | 1 | 1 | 0 | nt | nt | nt
Cc1ccc(S(=O)(=O)NNC(=O)Nc2ccc(Cl)c(Cl)c2)cc1 | -8 | -3 | 5 | 7 | -8 | 12* | 13* | 1 | 10
CCCNC(=O)c1cc(C2CCCN(C(=O)c3ccccc3)C2)on1 (stereo not given) | -2 | nt | nt | 0 | nt | 0 | nt | nt | nt
COc1cc(/C=N/Nc2nc3ccccc3[nH]2)ccc1O | -3 | 6 | -4 | -4 | -2 | 7.9* | 15* | 15 | 32*
SMILES | HNF4A DNA FP | IDE cell inh | TPT1 inhibitor | CSN deneddyl inh | IDE act | Tb MetRS inh | TbMetRS confirm | Jurkat cytotox | Tb MetRS inh FP
C=CCn1c(Cc2nc3ccc(Cl)cc3[nH]2)n[nH]c1=S | 3 | 1 | 3 | -2 | 4 | 6.7* | 21* | 0 | 15
Cc1ccc([N+](=O)[O-])cc1N/C=C1\CCCCC1=O | 2 | 1 | 4 | 111 | 7 | 0 | nt | nt | nt
CCN(CC)S(=O)(=O)c1ccc(OC)c(NC(=O)c2ccc(-n3cncn3)c([N+](=O)[O-])c2)c1 | -3 | 6 | 0 | -1 | 4 | 37* | 81* | 1 | 50*
Cc1nn(-c2ccccc2)c(C)c1/C=N/Nc1nc2ccccc2[nH]1 | -5 | 9 | 1 | 2 | -6 | 8.0* | 14* | 9 | 13
C(=C/c1nccc2c1[nH]c1ccccc12)/c1ccc2c(c1)OCO2 | 10 | nt | nt | 5 | -13 | 5.9* | 3 | 42* | 91*
Clc1ccc(OCCN2CCCCC2)c(Cl)c1 | -2 | -3 | 0 | 2 | -1 | 4 | nt | nt | nt
CC(C)CC1NC(=O)N(CC(=O)Nc2ccccc2-c2ccccc2)C1=O (stereo not given) | -2 | -4 | -1 | 1 | 4 | 0 | nt | nt | nt
